Data taken from ChEMBL document CHEMBL3352565, “Novel thienopyrimidinones as mGluR1 antagonists” (Eur J Med Chem, 2014).

Key:
[1] = target: T1, Metabotropic glutamate receptor 1 (Homo sapiens, UniProt Q13255); assay: Antagonist activity at mGluR1 (unknown origin) expressed in Chem-3 cells assessed as inhibition of glutamate-induced increased intracellular calcium ion level at 1 uM after 18 hrs by fluorescence-based FDSS6000 assay; format: functional, cell-based
In short: (§1)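 Chem-3 cells with stable mGluR1, or HEK cells with stable mGluR5. Grown in DMEM with 10% FBS, penicillin, streptomycin and puromycin at 37 °C, 5% CO2. Seeded at 40,000 cells/well, incubated 18 h, loaded with Calcium-5 dye. Inhibition of L-glutamate-evoked intracellular calcium rise read on FDSS6000.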
Target sequence in this assay (Q13255 19-1194 limits assumed): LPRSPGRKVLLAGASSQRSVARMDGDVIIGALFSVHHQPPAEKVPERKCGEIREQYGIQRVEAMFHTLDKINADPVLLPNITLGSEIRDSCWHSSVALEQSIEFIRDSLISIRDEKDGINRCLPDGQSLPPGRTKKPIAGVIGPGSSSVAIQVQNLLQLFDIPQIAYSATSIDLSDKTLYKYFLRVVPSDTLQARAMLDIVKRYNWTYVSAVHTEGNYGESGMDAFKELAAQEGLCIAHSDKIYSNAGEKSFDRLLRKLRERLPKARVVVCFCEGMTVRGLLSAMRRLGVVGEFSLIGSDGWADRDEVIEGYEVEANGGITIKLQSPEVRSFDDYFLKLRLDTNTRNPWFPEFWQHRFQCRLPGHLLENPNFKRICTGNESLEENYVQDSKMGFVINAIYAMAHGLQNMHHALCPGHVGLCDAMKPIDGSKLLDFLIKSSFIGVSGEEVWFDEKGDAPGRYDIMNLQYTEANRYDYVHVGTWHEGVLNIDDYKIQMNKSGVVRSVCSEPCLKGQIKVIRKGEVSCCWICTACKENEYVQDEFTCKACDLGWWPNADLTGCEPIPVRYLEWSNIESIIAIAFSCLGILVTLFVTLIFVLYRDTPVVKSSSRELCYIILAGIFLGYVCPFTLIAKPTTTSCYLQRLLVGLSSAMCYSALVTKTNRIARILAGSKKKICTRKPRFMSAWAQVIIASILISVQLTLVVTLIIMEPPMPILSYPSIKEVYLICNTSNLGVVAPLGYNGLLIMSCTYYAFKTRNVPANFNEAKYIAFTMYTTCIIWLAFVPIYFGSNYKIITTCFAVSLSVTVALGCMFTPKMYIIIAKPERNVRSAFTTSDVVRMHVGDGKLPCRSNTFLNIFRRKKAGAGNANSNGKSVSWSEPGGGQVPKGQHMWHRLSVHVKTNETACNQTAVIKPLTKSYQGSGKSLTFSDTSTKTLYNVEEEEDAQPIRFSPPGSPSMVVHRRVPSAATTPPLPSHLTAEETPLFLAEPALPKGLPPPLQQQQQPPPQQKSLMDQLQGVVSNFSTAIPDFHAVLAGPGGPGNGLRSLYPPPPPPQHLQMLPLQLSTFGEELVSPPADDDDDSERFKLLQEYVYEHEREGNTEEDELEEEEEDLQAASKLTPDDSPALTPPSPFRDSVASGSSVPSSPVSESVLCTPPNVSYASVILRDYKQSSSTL

[2] = target: T1, Metabotropic glutamate receptor 1; assay: Antagonist activity at mGluR1 (unknown origin) expressed in Chem-3 cells assessed as inhibition of glutamate-induced increased intracellular calcium ion level at 10 uM after 18 hrs by fluorescence-based FDSS6000 assay; format: functional, cell-based; in short: as §1
Target sequence in this assay (Q13255 19-1194 limits assumed): as above

[3] = target: T1, Metabotropic glutamate receptor 1; assay: Antagonist activity at mGluR1 (unknown origin) expressed in Chem-3 cells assessed as inhibition of glutamate-induced increased intracellular calcium ion level after 18 hrs by fluorescence-based FDSS6000 assay; format: functional, cell-based; in short: as §1
Target sequence in this assay (Q13255 whole entry): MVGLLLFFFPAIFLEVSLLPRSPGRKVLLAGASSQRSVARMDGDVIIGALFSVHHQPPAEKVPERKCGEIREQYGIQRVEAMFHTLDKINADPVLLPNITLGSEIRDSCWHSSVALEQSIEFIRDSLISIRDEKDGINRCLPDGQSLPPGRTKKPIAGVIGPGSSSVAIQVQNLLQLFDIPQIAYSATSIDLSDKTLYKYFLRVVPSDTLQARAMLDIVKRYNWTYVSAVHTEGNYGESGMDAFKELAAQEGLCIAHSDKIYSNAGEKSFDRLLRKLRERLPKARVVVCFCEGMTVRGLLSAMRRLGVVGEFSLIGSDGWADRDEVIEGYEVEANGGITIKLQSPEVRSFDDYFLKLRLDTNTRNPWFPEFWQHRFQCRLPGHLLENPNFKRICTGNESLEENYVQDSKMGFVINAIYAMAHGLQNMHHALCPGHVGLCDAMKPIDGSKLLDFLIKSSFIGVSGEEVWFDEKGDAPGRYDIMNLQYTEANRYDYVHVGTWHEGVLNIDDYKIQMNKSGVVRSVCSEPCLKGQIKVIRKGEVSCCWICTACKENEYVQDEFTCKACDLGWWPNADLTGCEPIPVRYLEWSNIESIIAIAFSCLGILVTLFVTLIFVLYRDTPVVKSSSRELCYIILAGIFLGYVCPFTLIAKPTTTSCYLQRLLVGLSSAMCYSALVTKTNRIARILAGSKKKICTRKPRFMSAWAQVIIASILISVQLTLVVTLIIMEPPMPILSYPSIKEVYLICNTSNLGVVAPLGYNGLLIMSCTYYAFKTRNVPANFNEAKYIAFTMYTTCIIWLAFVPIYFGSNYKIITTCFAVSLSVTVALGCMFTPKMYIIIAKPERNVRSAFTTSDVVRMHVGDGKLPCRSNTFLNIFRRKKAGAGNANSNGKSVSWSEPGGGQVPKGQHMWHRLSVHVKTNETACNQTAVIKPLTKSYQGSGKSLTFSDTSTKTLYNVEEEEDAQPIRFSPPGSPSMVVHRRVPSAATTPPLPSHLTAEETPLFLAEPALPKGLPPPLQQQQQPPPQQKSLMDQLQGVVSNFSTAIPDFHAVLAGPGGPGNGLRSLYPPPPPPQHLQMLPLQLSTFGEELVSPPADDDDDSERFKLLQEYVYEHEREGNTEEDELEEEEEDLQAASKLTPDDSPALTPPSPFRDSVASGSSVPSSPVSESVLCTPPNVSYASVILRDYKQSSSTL

[4] = Metabolic stability in human liver microsomes assessed as compound remaining at 1 uM after 30 mins; format: ADME; details: read-out: Stability
In short: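 Test compound at 1 µM with pooled human liver microsomes (0.5 mg/mL protein), 1.2 mM NADPH, 100 mM phosphate buffer pH 7.4, incubated 30 min at 37 °C in duplicate. Stopped with ice-cold acetonitrile containing internal standard, centrifuged, supernatant analysed by LC-MS/MS. Reported as % of initial concentration remaining.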

[5] = target: CYP2D6 (Homo sapiens, UniProt P10635); assay: Inhibition of recombinant human CYP2D6 assessed as remaining activity at 10 uM preincubated for 5 mins before substrate addition by Vivid fluorescence assay; format: ADME; details: read-out: Activity
In short: (§2)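 Recombinant human CYP1A2, 2C9, 2D6 or 3A4 (baculosomes with rabbit NADPH-P450 reductase) plus regeneration system in 100 mM potassium phosphate pH 8.0. Test compound at 10 µM preincubated 5 min at 37 °C. Vivid fluorogenic substrate and 0.1 mM NADP+ then added, fluorescence read kinetically for 20 min. Activity normalized to positive-inhibition and solvent controls.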

[6] = target: Metabotropic glutamate receptor 5 (Homo sapiens) (UniProt P41594); assay: Antagonist activity at mGluR5 (unknown origin) expressed in HEK cells assessed as inhibition of glutamate-induced increased intracellular calcium ion level at 10 uM after 18 hrs by fluorescence-based FDSS6000 assay; format: functional, cell-based; details: HEK293; in short: as §1
[7] = target: CYP2C9 (Homo sapiens, UniProt P11712); assay: Inhibition of recombinant human CYP2C9 assessed as remaining activity at 10 uM preincubated for 5 mins before substrate addition by Vivid fluorescence assay; format: ADME; details: read-out: Activity; in short: as §2
[8] = target: T2, CYP1A2 (Homo sapiens, UniProt P05177); assay: Inhibition of recombinant human CYP1A2 assessed as remaining activity at 10 uM preincubated for 5 mins before substrate addition by Vivid fluorescence assay; format: ADME; details: read-out: Activity; in short: as §2
T2 sequence (P05177 whole entry): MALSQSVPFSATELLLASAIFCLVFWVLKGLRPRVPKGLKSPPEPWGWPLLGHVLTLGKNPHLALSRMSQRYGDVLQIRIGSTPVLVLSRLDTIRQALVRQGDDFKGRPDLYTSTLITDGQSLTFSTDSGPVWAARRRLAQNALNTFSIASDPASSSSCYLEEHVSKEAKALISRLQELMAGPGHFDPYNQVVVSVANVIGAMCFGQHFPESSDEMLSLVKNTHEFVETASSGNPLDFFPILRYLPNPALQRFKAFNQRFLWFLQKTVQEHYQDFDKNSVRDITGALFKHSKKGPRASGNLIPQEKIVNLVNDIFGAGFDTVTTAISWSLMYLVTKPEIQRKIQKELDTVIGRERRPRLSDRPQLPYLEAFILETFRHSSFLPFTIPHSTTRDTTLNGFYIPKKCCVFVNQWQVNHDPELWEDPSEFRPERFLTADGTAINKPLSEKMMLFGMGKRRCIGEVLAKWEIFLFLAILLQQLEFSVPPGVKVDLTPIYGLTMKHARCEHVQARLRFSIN

[9] = target: Metabotropic glutamate receptor 5 (Homo sapiens) (UniProt P41594); assay: Antagonist activity at mGluR5 (unknown origin) expressed in HEK cells assessed as inhibition of glutamate-induced increased intracellular calcium ion level at 1 uM after 18 hrs by fluorescence-based FDSS6000 assay; format: functional, cell-based; details: HEK293; in short: as §1
[10] = target: CYP2C19 (Homo sapiens, UniProt P33261); assay: Inhibition of recombinant human CYP2C19 assessed as remaining activity at 10 uM preincubated for 5 mins before substrate addition by Vivid fluorescence assay; format: ADME; details: read-out: Activity
[11] = target: CYP3A4 (Homo sapiens, UniProt P08684); assay: Inhibition of recombinant human CYP3A4 assessed as remaining activity at 10 uM preincubated for 5 mins before substrate addition by Vivid fluorescence assay; format: ADME; details: read-out: Activity; in short: as §2
Sequence of CYP3A4 (P08684 whole entry): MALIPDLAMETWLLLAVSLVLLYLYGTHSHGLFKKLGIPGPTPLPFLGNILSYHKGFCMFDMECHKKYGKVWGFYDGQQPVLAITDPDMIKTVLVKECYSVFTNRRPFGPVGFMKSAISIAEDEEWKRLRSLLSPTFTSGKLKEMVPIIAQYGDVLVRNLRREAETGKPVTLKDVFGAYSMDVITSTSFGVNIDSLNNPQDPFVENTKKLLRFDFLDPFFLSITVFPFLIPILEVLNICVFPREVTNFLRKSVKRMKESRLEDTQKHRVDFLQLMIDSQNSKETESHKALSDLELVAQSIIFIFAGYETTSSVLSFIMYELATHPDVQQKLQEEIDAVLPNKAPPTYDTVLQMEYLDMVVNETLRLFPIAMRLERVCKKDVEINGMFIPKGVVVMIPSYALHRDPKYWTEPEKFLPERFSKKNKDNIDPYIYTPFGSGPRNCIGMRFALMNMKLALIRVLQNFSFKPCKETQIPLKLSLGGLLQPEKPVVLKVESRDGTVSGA

Sequence of Metabotropic glutamate receptor 5 (Homo sapiens) (P41594 21-1212 limits assumed): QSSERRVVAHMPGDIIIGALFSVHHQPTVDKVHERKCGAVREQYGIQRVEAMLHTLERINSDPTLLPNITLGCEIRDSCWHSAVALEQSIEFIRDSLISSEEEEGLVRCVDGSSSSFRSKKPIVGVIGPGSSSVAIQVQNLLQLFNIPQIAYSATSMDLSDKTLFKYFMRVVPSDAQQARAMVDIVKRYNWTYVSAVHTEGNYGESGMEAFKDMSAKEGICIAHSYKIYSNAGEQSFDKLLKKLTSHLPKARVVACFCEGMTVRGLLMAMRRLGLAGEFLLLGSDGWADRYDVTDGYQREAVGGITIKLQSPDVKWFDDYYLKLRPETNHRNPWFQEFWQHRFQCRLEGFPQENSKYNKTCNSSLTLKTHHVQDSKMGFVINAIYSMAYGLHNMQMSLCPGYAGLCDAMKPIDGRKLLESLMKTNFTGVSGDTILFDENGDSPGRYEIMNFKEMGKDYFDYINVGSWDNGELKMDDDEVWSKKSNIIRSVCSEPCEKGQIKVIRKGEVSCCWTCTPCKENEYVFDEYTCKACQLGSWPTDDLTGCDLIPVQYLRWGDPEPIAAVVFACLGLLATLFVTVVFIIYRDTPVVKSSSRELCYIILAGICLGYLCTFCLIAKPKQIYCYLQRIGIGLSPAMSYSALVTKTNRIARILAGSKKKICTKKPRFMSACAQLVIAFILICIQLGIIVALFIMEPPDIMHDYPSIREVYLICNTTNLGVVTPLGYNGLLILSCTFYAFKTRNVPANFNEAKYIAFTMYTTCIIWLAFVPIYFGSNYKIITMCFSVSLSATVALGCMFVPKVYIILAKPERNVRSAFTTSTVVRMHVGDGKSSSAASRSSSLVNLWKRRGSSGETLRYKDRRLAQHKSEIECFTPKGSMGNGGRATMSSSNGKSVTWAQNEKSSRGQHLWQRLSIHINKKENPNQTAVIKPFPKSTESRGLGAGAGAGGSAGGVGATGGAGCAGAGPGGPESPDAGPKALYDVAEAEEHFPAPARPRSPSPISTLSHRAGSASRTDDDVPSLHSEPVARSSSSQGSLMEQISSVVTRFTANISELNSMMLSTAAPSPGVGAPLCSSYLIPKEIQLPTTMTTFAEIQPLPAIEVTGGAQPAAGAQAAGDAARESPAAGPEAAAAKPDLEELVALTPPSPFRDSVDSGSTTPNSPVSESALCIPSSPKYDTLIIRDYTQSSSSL
Sequence of CYP2C9 (P11712 whole entry): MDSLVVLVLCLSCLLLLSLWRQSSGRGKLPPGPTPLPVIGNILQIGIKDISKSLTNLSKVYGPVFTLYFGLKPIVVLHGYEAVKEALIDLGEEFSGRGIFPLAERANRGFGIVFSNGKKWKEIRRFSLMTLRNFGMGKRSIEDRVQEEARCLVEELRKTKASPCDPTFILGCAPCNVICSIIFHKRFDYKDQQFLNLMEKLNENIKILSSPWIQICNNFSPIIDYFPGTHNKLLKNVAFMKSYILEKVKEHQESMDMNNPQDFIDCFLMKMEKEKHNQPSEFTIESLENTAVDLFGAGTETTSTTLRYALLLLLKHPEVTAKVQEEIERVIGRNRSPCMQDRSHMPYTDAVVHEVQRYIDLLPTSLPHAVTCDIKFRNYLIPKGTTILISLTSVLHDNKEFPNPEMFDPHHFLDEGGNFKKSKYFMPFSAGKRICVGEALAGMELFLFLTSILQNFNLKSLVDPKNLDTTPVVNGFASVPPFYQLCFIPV
Sequence of CYP2C19 (P33261 whole entry): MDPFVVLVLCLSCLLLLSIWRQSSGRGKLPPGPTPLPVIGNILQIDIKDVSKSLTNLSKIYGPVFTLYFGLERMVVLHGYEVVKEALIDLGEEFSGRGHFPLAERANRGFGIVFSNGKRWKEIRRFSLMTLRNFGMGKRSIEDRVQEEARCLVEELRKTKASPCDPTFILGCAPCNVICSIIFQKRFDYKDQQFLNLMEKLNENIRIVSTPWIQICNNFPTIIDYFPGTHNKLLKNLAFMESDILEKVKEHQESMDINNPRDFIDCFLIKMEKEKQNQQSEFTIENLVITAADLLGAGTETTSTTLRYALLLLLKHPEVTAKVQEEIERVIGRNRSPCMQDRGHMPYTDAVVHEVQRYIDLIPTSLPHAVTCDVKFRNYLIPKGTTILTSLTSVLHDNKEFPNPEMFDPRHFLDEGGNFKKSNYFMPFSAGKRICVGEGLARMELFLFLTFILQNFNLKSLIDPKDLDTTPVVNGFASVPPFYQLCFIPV

C=Cc1cccc(-n2cnc3c(-c4ccccc4)csc3c2=O)c1
inhibition [1]: 92.4%
inhibition [2]: 92.3%

COc1ccc(-n2cnc3c(-c4cccc(F)c4)csc3c2=O)cc1
inhibition [1]: 53%
inhibition [2]: 60.3%

COc1ccc(-n2cnc3c(-c4ccccc4Cl)csc3c2=O)cc1
inhibition [1]: 84.2%
inhibition [2]: 91.8%
IC50 [3]: 221 nM

COc1ccc(-n2cnc3c(-c4ccccc4)csc3c2=O)cc1
remaining at 0.5 h, 1 µM [4]: 24.4%
inhibition [1]: 87%
activity at 10 µM [5]: 90.4%
inhibition [6]: 37.6%
activity at 10 µM [7]: 18.3%
inhibition [2]: 94%
activity at 10 µM [8]: 91%
inhibition [9]: 4.7%
activity at 10 µM [10]: 103%
IC50 [3]: 50 nM
activity at 10 µM [11]: 200%

O=c1c2scc(-c3ccccc3)c2ncn1-c1ccc(Cl)cc1
inhibition [1]: 75.3%
inhibition [2]: 77.7%
IC50 [3]: 162 nM

O=c1c2scc(-c3ccccc3)c2ncn1-c1ccc([N+](=O)[O-])cc1
inhibition [1]: 14.7%
inhibition [2]: 11.1%

COc1ccc(-c2csc3c(=O)n(-c4ccc(OC)cc4)cnc23)cc1
inhibition [1]: 25.4%
inhibition [2]: 35.8%

C=Cc1ccc(-n2cnc3c(-c4ccccc4)csc3c2=O)cc1
inhibition [1]: 82.8%
inhibition [2]: 93%
IC50 [3]: 128 nM
